ChEMBL document CHEMBL4325889, “Natural products hybrids: 3,5,4'-Trimethoxystilbene-5,6,7-trimethoxyflavone chimeric analogs as potential cytotoxic agents against diverse human cancer cells” (Eur J Med Chem, 2019)

Columns and labels:
Assay type in all cases: functional
SN12C = assay: Growth inhibition of human SN12C cells at 10 uM after 48 hrs by SRB assay relative to control; conditions: read-out: GI
How it was run: (§1)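 Screened at the National Cancer Institute by the standard NCI protocol using the sulforhodamine B assay, which measures cellular protein. Single dose of 10 µM. Result is percent growth inhibition; values above 100% mean cell number fell below the initial population. Values are the average of duplicates.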

CCRF-CEM = assay: Growth inhibition of human CCRF-CEM cells at 10 uM after 48 hrs by SRB assay relative to control; conditions: read-out: GI; how it was run: as §1
RPMI-8226 = assay: Growth inhibition of human RPMI8226 cells at 10 uM after 48 hrs by SRB assay relative to control; conditions: RPMI-8226, 48 h, read-out: GI; how it was run: as §1
786-0 = assay: Growth inhibition of human 786-0 cells at 10 uM after 48 hrs by SRB assay relative to control; conditions: 786-0, 48 h, read-out: GI; how it was run: as §1
NCI-H322M = assay: Growth inhibition of human NCI-H322M cells at 10 uM after 48 hrs by SRB assay relative to control; conditions: read-out: GI; how it was run: as §1
UO-31 = assay: Growth inhibition of human UO31 cells at 10 uM after 48 hrs by SRB assay relative to control; conditions: UO-31, 48 h, read-out: GI
How it was run: (§2)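 NCI screen against its human cancer cell line panel by the standard NCI protocol, SRB protein stain. Single dose of 10 μM. Percent growth inhibition versus control; values above 100% mean the cell population fell below the starting number. Each value is the mean of duplicates.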

Malme-3M = assay: Growth inhibition of human MALME-3M cells at 10 uM after 48 hrs by SRB assay relative to control; conditions: read-out: GI; how it was run: as §1
SNB-75 = assay: Growth inhibition of human SNB75 cells at 10 uM after 48 hrs by SRB assay relative to control; conditions: SNB-75, 48 h, read-out: GI; how it was run: as §2
LOX IMVI = assay: Growth inhibition of human LOXIMVI cells at 10 uM after 48 hrs by SRB assay relative to control; conditions: read-out: GI; how it was run: as §1
MCF7 = assay: Growth inhibition of human MCF7 cells at 10 uM after 48 hrs by SRB assay relative to control; conditions: MCF7, 48 h, read-out: GI; how it was run: as §1
NCI-H23 = assay: Growth inhibition of human NCI-H23 cells at 10 uM after 48 hrs by SRB assay relative to control; conditions: NCI-H23, 48 h, read-out: GI; how it was run: as §1
NCI-H522 = assay: Growth inhibition of human NCI-H522 cells at 10 uM after 48 hrs by SRB assay relative to control; conditions: NCI-H522, 48 h, read-out: GI; how it was run: as §1
COLO 205 = assay: Growth inhibition of human COLO205 cells at 10 uM after 48 hrs by SRB assay relative to control; conditions: COLO 205, 48 h, read-out: GI; how it was run: as §1
TK-10 = assay: Growth inhibition of human TK10 cells at 10 uM after 48 hrs by SRB assay relative to control; conditions: TK-10, 48 h, read-out: GI; how it was run: as §2
BT-549 = assay: Growth inhibition of human BT549 cells at 10 uM after 48 hrs by SRB assay relative to control; conditions: BT-549, 48 h, read-out: GI; how it was run: as §1
NCI-H226 = assay: Growth inhibition of human NCI-H226 cells at 10 uM after 48 hrs by SRB assay relative to control; conditions: NCI-H226, 48 h, read-out: GI; how it was run: as §1
HL-60(TB) = assay: Growth inhibition of human HL-60(TB) cells at 10 uM after 48 hrs by SRB assay relative to control; conditions: HL-60, 48 h, read-out: GI
How it was run: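 Run at NCI under its standard single-dose protocol against a leukemia cell panel. Cells were exposed to 10 µM; growth was read by sulforhodamine B staining of cellular protein and expressed as % growth inhibition versus untreated control. Values above 100% mean the cell population fell below the starting count (cytocidal). Each value is the average of duplicates.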

SK-MEL-28 = assay: Growth inhibition of human SK-MEL-28 cells at 10 uM after 48 hrs by SRB assay relative to control; conditions: SK-MEL-28, 48 h, read-out: GI; how it was run: as §1
HOP-62 = assay: Growth inhibition of human HOP62 cells at 10 uM after 48 hrs by SRB assay relative to control; conditions: HOP-62, 48 h, read-out: GI; how it was run: as §1
DU-145 = assay: Growth inhibition of human DU145 cells at 10 uM after 48 hrs by SRB assay relative to control; conditions: DU-145, 48 h, read-out: GI; how it was run: as §1
A549 = assay: Growth inhibition of human A549 cells at 10 uM after 48 hrs by SRB assay relative to control; conditions: A549, 48 h, read-out: GI; how it was run: as §1
SF-539 = assay: Growth inhibition of human SF539 cells at 10 uM after 48 hrs by SRB assay relative to control; conditions: SF-539, 48 h, read-out: GI; how it was run: as §1
MOLT-4 = assay: Growth inhibition of human MOLT4 cells at 10 uM after 48 hrs by SRB assay relative to control; conditions: MOLT-4, 48 h, read-out: GI; how it was run: as §1
NCI-H460 = assay: Growth inhibition of human NCI-H460 cells at 10 uM after 48 hrs by SRB assay relative to control; conditions: NCI-H460, 48 h, read-out: GI; how it was run: as §1
Hs-578T = assay: Growth inhibition of human Hs 578T cells at 10 uM after 48 hrs by SRB assay relative to control; conditions: read-out: GI; how it was run: as §1
UACC-257 = assay: Growth inhibition of human UACC257 cells at 10 uM after 48 hrs by SRB assay relative to control; conditions: UACC-257, 48 h, read-out: GI; how it was run: as §2
OVCAR-4 = assay: Growth inhibition of human OVCAR4 cells at 10 uM after 48 hrs by SRB assay relative to control; conditions: OVCAR-4, 48 h, read-out: GI; how it was run: as §1
NCI/ADR-RES = assay: Growth inhibition of human NCI/ADR-RES cells at 10 uM after 48 hrs by SRB assay relative to control; conditions: read-out: GI; how it was run: as §1
RXF 393 = assay: Growth inhibition of human RXF393 cells at 10 uM after 48 hrs by SRB assay relative to control; conditions: RXF 393, 48 h, read-out: GI; how it was run: as §1
SF-295 = assay: Growth inhibition of human SF295 cells at 10 uM after 48 hrs by SRB assay relative to control; conditions: SF-295, 48 h, read-out: GI; how it was run: as §1
MDA-MB-435 = assay: Growth inhibition of human MDA-MB-435 cells at 10 uM after 48 hrs by SRB assay relative to control; conditions: MDA-MB-435, 48 h, read-out: GI; how it was run: as §1
HCC 2998 = assay: Growth inhibition of human HCC2998 cells at 10 uM after 48 hrs by SRB assay relative to control; conditions: HCC 2998, 48 h, read-out: GI; how it was run: as §1
K562 = assay: Growth inhibition of human K562 cells at 10 uM after 48 hrs by SRB assay relative to control; conditions: K562, 48 h, read-out: GI; how it was run: as §1
PC-3 = assay: Growth inhibition of human PC3 cells at 10 uM after 48 hrs by SRB assay relative to control; conditions: PC-3, 48 h, read-out: GI; how it was run: as §1

SMILES	inhibition of growth at 10 µM (SN12C)	inhibition of growth at 10 µM (CCRF-CEM)	inhibition of growth at 10 µM (RPMI-8226)	inhibition of growth at 10 µM (786-0)	inhibition of growth at 10 µM (NCI-H322M)	inhibition of growth at 10 µM (UO-31)	inhibition of growth at 10 µM (Malme-3M)	inhibition of growth at 10 µM (SNB-75)	inhibition of growth at 10 µM (LOX IMVI)	inhibition of growth at 10 µM (MCF7)	inhibition of growth at 10 µM (NCI-H23)	inhibition of growth at 10 µM (NCI-H522)	inhibition of growth at 10 µM (COLO 205)	inhibition of growth at 10 µM (TK-10)	inhibition of growth at 10 µM (BT-549)	inhibition of growth at 10 µM (NCI-H226)	inhibition of growth at 10 µM (HL-60(TB))	inhibition of growth at 10 µM (SK-MEL-28)	inhibition of growth at 10 µM (HOP-62)	inhibition of growth at 10 µM (DU-145)	further results
COc1cccc(C(=O)Nc2cccc(-c3cc(=O)c4c(O)c(OC)c(OC)cc4o3)c2)c1	34.9%	50.5%	74.2%	26.7%	30.9%	52.9%	29.5%	13.1%	57.6%	34.9%	32.6%	56.9%	5.46%	16.7%	34.2%	36.3%	19.5%	22.5%	37.1%	36.7%	inhibition of growth at 10 µM (A549): 35.4%; inhibition of growth at 10 µM (SF-539): 22.9%; inhibition of growth at 10 µM (MOLT-4): 49.3%; inhibition of growth at 10 µM (NCI-H460): 45.6%; inhibition of growth at 10 µM (Hs-578T): 34.1%; inhibition of growth at 10 µM (UACC-257): 25.9%; inhibition of growth at 10 µM (OVCAR-4): 33.4%; inhibition of growth at 10 µM (NCI/ADR-RES): 43.7%; inhibition of growth at 10 µM (RXF 393): 1.37%; inhibition of growth at 10 µM (SF-295): 33.1%; inhibition of growth at 10 µM (MDA-MB-435): 33.6%; inhibition of growth at 10 µM (HCC 2998): 11.8%; inhibition of growth at 10 µM (K562): 69.2%; inhibition of growth at 10 µM (PC-3): 59.6%
COc1ccc(C(=O)Nc2cccc(-c3cc(=O)c4c(O)c(OC)c(OC)cc4o3)c2)cc1	25.7%	11.9%	25.2%	24.5%	8.16%	4.63%	0.28%	32.5%	6.47%	9.78%	15.7%	34.4%	-7.69%	18.4%	9.6%	41.4%	15.4%	9.4%	30.2%	5.4%	inhibition of growth at 10 µM (A549): 15.1%; inhibition of growth at 10 µM (SF-539): 15.3%; inhibition of growth at 10 µM (MOLT-4): 19.1%; inhibition of growth at 10 µM (NCI-H460): 17.4%; inhibition of growth at 10 µM (Hs-578T): 25.8%; inhibition of growth at 10 µM (UACC-257): 13.6%; inhibition of growth at 10 µM (OVCAR-4): 4.66%; inhibition of growth at 10 µM (NCI/ADR-RES): 13.3%; inhibition of growth at 10 µM (RXF 393): 4.27%; inhibition of growth at 10 µM (SF-295): 20.6%; inhibition of growth at 10 µM (MDA-MB-435): 5.59%; inhibition of growth at 10 µM (HCC 2998): 19.4%; inhibition of growth at 10 µM (K562): 11.9%; inhibition of growth at 10 µM (PC-3): 19.6%
